Our source for the IC50, Activity and DC50 values is ChEMBL document CHEMBL5038641, “Development of PDE6D and CK1α Degraders through Chemical Derivatization of FPFT-2216” (J Med Chem, 2022).

Activity calls are given as the source filed them. The rule behind the calls is not given here.

Assay [1] deals with MIA PaCa-2. Description: Antiproliferative activity against human MIA PaCa-2 cells assessed as reduction in cell viability measured after 3 days by Celltiter-Glo assay. Type of assay: functional, cell-based. Conditions: for IC50: MIA PaCa-2, 72 h; for Activity: time 3.0 day. The procedure, abridged: (§1)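 Cells grown per supplier recommendations with 10% FBS plus penicillin/streptomycin and mycoplasma-checked. 800 cells per well in 384-well format, dosed the next day at the indicated concentrations; depending on the agent, dosing was once or daily. Viability was read by CellTiter-Glo luminescence after three days of treatment, with a 20 min incubation before reading.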
(In general: ATP-based viability assays read luminescence as a measure of living cells.)

In assay [2] the test system is AGS. Description: Antiproliferative activity against human AGS cells assessed as reduction in cell viability measured after 3 days by Celltiter-Glo assay. To be noted: for IC50: 72 h; for Activity: time 3.0 day. Type of assay: functional, cell-based. The procedure, abridged:
as §1

The subject of assay [3] is NCI-H358. Description: Antiproliferative activity against human NCI-H358 cells assessed as reduction in cell viability measured after 3 days by Celltiter-Glo assay. Format: functional, cell-based. Conditions: for IC50: NCI-H358, 72 h; for Activity: time 3.0 day. The method, boiled down: as §1
The subject of assay [4] is PaTu 8988t. Kind of assay: Antiproliferative activity against human PaTu 8988t cells assessed as reduction in cell viability measured after 3 days by Celltiter-Glo assay. Conditions: for IC50: 72 h; for Activity: time 3.0 day. Type of assay: functional, cell-based. The method, boiled down:
as §1

The target in assay [5] is T1, Protein cereblon/Retinal rod rhodopsin-sensitive cGMP 3',5'-cyclic phosphodiesterase subunit delta (Homo sapiens, UniProt O43924+Q96SW2). Description: Protac activity at CRBN/PDE6D in human MOLT-4 cells assessed as induction of PDE6D degradation at 1 microM measured after 4 hrs by Immunoblotting analysis. Type of assay: cell-based. The method, boiled down:
(§2)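 MOLT4 cells treated for 4 h, either at a single 1 µM screening dose or across a concentration series. Lysates were made in RIPA with protease/phosphatase inhibitors, and 20 μg protein was resolved by SDS-PAGE and transferred to nitrocellulose. PDE6D, IKZF1, IKZF3 and CK1α were immunoblotted against β-actin and detected with IRDye secondaries.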
For orientation: In western blotting, separated proteins are transferred to a membrane and probed.
Target sequence in this assay (O43924 whole entry, looked up): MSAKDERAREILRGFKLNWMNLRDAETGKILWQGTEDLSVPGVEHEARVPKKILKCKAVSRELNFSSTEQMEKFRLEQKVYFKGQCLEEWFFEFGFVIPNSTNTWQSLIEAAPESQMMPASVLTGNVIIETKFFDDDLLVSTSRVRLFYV
Target sequence in this assay (Q96SW2 whole entry, looked up): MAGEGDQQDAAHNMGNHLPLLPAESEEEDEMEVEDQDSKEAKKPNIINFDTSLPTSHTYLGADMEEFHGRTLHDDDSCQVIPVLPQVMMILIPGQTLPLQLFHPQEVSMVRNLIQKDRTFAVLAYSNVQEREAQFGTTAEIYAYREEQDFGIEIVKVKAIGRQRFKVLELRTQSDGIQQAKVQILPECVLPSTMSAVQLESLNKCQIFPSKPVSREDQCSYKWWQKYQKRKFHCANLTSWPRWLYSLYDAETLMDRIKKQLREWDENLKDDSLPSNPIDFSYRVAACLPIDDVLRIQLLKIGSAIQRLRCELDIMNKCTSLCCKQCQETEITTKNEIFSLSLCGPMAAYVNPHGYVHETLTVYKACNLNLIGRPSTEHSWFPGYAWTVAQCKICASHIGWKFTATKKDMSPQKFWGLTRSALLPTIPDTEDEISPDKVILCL

The target in assay [6] is T2, Cereblon/Casein kinase I alpha (Homo sapiens) (UniProt P48729+Q96SW2). Description: Protac activity at CRBN/CK1alpha in human MOLT-4 cells assessed as induction of CK1alpha degradation at 1 microM measured after 4 hrs by Immunoblotting analysis. Type of assay: cell-based. The procedure, abridged:
as §2

Assay [7] concerns the target T1, Protein cereblon/Retinal rod rhodopsin-sensitive cGMP 3',5'-cyclic phosphodiesterase subunit delta. Description: Protac activity at CRBN/PDE6D in human MOLT-4 cells assessed as induction of PDE6D degradation measured after 4 hrs by Immunoblotting analysis. Format: cell-based. The procedure, abridged: as §2
The target is the same in assay [8]. Description: Protac activity at CRBN/PDE6D in human Jurkat cells assessed as induction of PDE6D degradation measured after 4 hrs by Immunoblotting analysis. Format: cell-based. The procedure, abridged:
(§3)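 Jurkat or MM.1S cells given the indicated concentrations, up to 1 µM, for 4 h. RIPA lysates (30 min on ice) with 20 μg protein per lane were separated by SDS-PAGE and transferred to nitrocellulose. Blots were probed for PDE6D, IKZF1 (1:1000), IKZF3 (1:1000) and CK1α, with β-actin control and IRDye fluorescent secondary detection.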

Assay [9] has the same target. Kind of assay: Protac activity at CRBN/PDE6D in human MM1.S cells assessed as induction of PDE6D degradation measured after 4 hrs by Immunoblotting analysis. Type of assay: cell-based. The procedure, abridged:
as §3

Assay [10] deals with T3, Cereblon/Ikaros (Homo sapiens) (UniProt Q96SW2+Q13422). Description: Protac activity at CRBN/IKZF1 in human MOLT-4 cells assessed as induction of IKZF1 degradation at 1 microM measured after 4 hrs by Immunoblotting analysis. Format: cell-based. The procedure, abridged: as §2
Assay [11] deals with T4, Protein cereblon/Zinc finger protein Aiolos (Homo sapiens) (UniProt Q96SW2+Q9UKT9). Description: Protac activity at CRBN/IKZF3 in human MOLT-4 cells assessed as induction of IKZF3 degradation at 1 microM measured after 4 hrs by Immunoblotting analysis. Format: cell-based. The method, boiled down:
as §2

Assay [12] deals with T3, Cereblon/Ikaros (Homo sapiens). Kind of assay: Protac activity at CRBN/IKZF1 in human MOLT-4 cells assessed as induction of IKZF1 degradation at 250 nM measured after 4 hrs by proteome mass spectrometry.
Assay [13] concerns the target T4, Protein cereblon/Zinc finger protein Aiolos (Homo sapiens). Description: Protac activity at CRBN/IKZF3 in human MOLT-4 cells assessed as induction of IKZF3 degradation at 250 nM measured after 4 hrs by proteome mass spectrometry.
Assay [14] has the same target. Kind of assay: Protac activity at CRBN/IKZF3 in human Jurkat cells assessed as induction of IKZF3 degradation measured after 4 hrs by Immunoblotting analysis. Type of assay: cell-based. The method, boiled down: as §3
The target of assay [15] is T3, Cereblon/Ikaros (Homo sapiens). Kind of assay: Protac activity at CRBN/IKZF1 in human MOLT-4 cells assessed as induction of IKZF1 degradation measured after 4 hrs by Immunoblotting analysis. Type of assay: cell-based. The procedure, abridged: as §2
The target in assay [16] is T4, Protein cereblon/Zinc finger protein Aiolos (Homo sapiens). Description: Protac activity at CRBN/IKZF3 in human MOLT-4 cells assessed as induction of IKZF3 degradation measured after 4 hrs by Immunoblotting analysis. Format: cell-based. The method, boiled down: as §2
For assay [17], the target named is T3, Cereblon/Ikaros (Homo sapiens). Kind of assay: Protac activity at CRBN/IKZF1 in human Jurkat cells assessed as induction of IKZF1 degradation measured after 4 hrs by Immunoblotting analysis. Format: cell-based. The procedure, abridged:
as §3

Assay [18] shares this target. Description: Protac activity at CRBN/IKZF1 in human MM1.S cells assessed as induction of IKZF1 degradation measured after 4 hrs by Immunoblotting analysis. Format: cell-based. The procedure, abridged: as §3
The target of assay [19] is T4, Protein cereblon/Zinc finger protein Aiolos (Homo sapiens). Description: Protac activity at CRBN/IKZF3 in human MM1.S cells assessed as induction of IKZF3 degradation measured after 4 hrs by Immunoblotting analysis. Type of assay: cell-based. The method, boiled down:
as §3

The target in assay [20] is T2, Cereblon/Casein kinase I alpha (Homo sapiens). Description: Protac activity at CRBN/CK1alpha in human MM1.S cells assessed as induction of CK1alpha degradation at 40 nM measured after 4 hrs by Immunoblotting analysis. Type of assay: cell-based. The method, boiled down:
as §3

Assay [21] has as its target Retinal rod rhodopsin-sensitive cGMP 3',5'-cyclic phosphodiesterase subunit delta (Homo sapiens) (UniProt O43924). Description: Induction of PDE6D degradation in human CRBN-null MOLT4 cells at 8 to 200 nM incubated for 4 hrs by Immunoblotting analysis. Format: cell-based. To be noted: MOLT-4, dose 8-200 nM.
Assay [22] deals with DNA-binding protein Ikaros (Homo sapiens) (UniProt Q13422). Kind of assay: Induction of IKZF1 degradation in human CRBN-null MOLT4 cells at 8 to 200 nM incubated for 4 hrs by Immunoblotting analysis. Format: cell-based. Conditions: MOLT-4, dose 8-200 nM.
Chain of DNA-binding protein Ikaros (Homo sapiens) (Q13422 whole entry): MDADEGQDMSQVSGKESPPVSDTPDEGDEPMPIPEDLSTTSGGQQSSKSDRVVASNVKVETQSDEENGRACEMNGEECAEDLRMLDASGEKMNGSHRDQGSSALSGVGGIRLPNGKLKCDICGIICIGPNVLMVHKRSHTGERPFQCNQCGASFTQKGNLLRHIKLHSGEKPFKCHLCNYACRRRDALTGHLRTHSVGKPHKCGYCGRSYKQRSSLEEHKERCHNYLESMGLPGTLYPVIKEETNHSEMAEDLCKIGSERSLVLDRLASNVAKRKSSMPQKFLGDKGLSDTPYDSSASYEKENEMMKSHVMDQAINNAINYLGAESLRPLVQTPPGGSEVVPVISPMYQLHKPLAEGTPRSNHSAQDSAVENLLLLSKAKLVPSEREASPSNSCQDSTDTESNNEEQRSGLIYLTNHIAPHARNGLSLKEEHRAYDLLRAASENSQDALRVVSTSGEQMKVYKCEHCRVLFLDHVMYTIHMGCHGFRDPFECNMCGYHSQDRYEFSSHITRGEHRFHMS

T2 sequence (P48729 2-337 limits assumed): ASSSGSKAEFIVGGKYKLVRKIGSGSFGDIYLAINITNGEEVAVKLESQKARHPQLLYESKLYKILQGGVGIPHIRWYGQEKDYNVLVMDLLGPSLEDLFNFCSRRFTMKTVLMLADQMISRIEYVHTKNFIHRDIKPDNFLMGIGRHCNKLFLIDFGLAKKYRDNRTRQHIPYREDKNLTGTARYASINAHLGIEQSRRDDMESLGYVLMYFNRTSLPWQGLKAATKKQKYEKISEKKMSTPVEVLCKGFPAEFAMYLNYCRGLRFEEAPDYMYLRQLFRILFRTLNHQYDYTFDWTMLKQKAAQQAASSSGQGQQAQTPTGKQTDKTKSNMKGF
T2 sequence (Q96SW2 whole entry partner): as the sequence (Q96SW2 whole entry, looked up) above
T4 sequence (Q96SW2 whole entry, looked up): as above
T4 sequence (Q9UKT9 whole entry, looked up): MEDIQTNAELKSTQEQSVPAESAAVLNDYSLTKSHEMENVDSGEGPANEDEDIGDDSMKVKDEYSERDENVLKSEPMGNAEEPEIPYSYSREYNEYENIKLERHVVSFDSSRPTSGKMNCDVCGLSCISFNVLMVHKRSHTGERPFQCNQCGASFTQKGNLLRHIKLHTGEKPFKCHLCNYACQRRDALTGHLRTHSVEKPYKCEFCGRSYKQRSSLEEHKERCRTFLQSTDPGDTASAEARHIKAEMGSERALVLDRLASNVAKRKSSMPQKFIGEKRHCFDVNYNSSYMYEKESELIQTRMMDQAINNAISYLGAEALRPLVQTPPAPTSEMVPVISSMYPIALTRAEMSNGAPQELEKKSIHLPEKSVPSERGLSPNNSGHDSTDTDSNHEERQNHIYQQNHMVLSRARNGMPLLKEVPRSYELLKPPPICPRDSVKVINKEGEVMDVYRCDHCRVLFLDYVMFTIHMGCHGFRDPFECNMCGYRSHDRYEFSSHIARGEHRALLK
Chain of Retinal rod rhodopsin-sensitive cGMP 3',5'-cyclic phosphodiesterase subunit delta (Homo sapiens) (O43924 whole entry): as the sequence (O43924 whole entry, looked up) above

For `CNc1nccc(CN([C@H]2CC[C@H](N)CC2)S(=O)(=O)c2ccc(S(=O)(=O)N(Cc3ccc(Cl)cc3)C3CCCC3)cc2)n1`, the IC50 (as a rule, the midpoint of a concentration-inhibition curve) amounted to 507 nM in assay [1], 1200 nM in assay [2], 954 nM in assay [3] and 1200 nM in assay [4].

For `O=C1CCC(n2cc(-c3ccsc3)nn2)C(=O)N1` (stereo unspecified), the outcome in [5] and in [6] was Active. Also, the DC50 in [7], in [8] and in [9] was less than 200 nM in each case. Besides, the outcome in assay [1], in assay [2], in assay [3] and in assay [4] was inactive.

On to `COc1c(-c2cn(C3CCC(=O)NC3=O)nn2)csc1C(=O)N1CCCC1` (stereo unspecified), for which the outcome in [5], in assay [10], in assay [11], in assay [12] and in assay [13] was inactive. Besides, the Activity in assay [6] was 70%.

For `COc1c(-c2cn(C3CCC(=O)NC3=O)nn2)csc1C(=O)NC1CCCC1` (stereo unspecified), the result in assay [5], in [10] and in assay [11] was inactive. Moreover, the Activity in assay [6] came to 70%.

Turning to `CSc1cscc1-c1cn(C2CCC(=O)NC2=O)nn1` (stereo unspecified), the outcome in assay [14], in assay [10], in assay [11], in [6], in [15] and in assay [16] was inactive. In addition, the outcome in assay [17], in [18], in assay [19], in [1], in [2] and in assay [3] was inactive. Further, in assay [4], the outcome was inactive. Also, the result in [5], in assay [7], in assay [8] and in [9] was Active. Besides, the Activity in assay [20] came to 50%.

`COc1cscc1-c1cn(C2CCC(=O)NC2=O)nn1` (stereo unspecified): the result in assay [21], in [1], in assay [2], in [3], in assay [4] and in assay [22] was inactive.

For `C=C(F)C(=O)N1CCN(c2nc(OC[C@@H]3CCCN3C)nc3c2CCN(c2cccc4cccc(Cl)c24)C3)C[C@@H]1CC#N` [ADAGRASIB], the half-inhibitory concentration (IC50) is 4 nM in assay [1], 1400 nM in assay [2], 6 nM in assay [3] and 3000 nM in [4].
